Source: PubChem BioAssay
In the library only some 3.1% were active in any assay of this set; here they are far more common.
PRMT1 FP inh: inhibitors of human PRMT1 | Q99873 | recombinant PRMT1, activity-based probe fluorescence polarization | inhibition, % at 2.79 µM | 370,000 tested, 1.3% active;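 active = inhibition above about 21% made by adding two undisclosed values, limit read from the data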
MBD2 inh: inhibitors of human MBD2 binding to methylated oligonucleotide | Q9UBB5 | TR-FRET | inhibition, % at 4.4 µM | 370,000 tested, 0.31% active | AID 686964; in the data active = inhibition above about 13%
RBBP9 inh: human RBBP9 hydrolase inhibition. O75884. recombinant RBBP9, FP-Rh probe fluorescence polarization. inhibition, % at 7.94 µM. 220,000 tested, 0.2% active;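 active = inhibition above the campaign mean of all tested compounds plus 3 SD, cut at about 14% in these data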;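 note: plate controls were DMSO wells with RBBP9 for no effect and wells lacking RBBP9 protein for full effect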
Target sequence (O75884 whole entry, looked up): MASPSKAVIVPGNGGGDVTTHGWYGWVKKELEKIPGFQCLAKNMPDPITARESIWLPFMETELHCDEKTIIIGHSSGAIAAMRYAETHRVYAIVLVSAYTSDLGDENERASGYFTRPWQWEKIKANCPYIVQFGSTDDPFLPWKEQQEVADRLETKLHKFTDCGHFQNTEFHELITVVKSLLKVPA
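Test system – recombinant human RBBP9 · Input – RBBP9 2.5 µM in dispensing solution, pre-mixing · Medium – Tris buffer pH 8.0, NaCl, Pluronic · Schedule – preincubation 30 min plus labeling 45 min at 25 °C · Measured by – fluorescence polarization · Measure – % inhibition · Controls – DMSO and no-protein wells · Replicates – one well per compound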
UHRF1 binding: UHRF1 methyl-DNA binding inhibition. inhibition, % at 4.4 µM. 370,000 tested, 0.75% active. UHRF1 binding to methylated oligo, TR-FRET; in the data active = inhibition above about 21%;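 note: UHRF1 SRA domain binding a hemimethylated CpG hairpin DNA probe; 0% = median of test compound wells and 100% = reference inhibitor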
LEDGF integ inh: blocks HIV-1 LEDGF/p75-dependent DNA integration; TR-FRET IN-LEDGF/p75 DNA integration, Eu/Cy5; inhibition, % at 3.7 µM; 370,000 tested, 0.64% active;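 active = inhibition above the screen-wide mean plus 3 SD, cut at about 13% in these data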;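 note: signal is the Cy5 over europium emission ratio at 671 and 618 nm; 0% = plate median of compound wells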
ABHD5-PLIN5 inh: blocks binding of human ABHD5 to perilipin-5; Q00G26+Q8WTS1; Split G. princeps luciferase complementation, luminescence, 4 h; inhibition, % at 4 µM; 360,000 tested, 0.78% active; AID 602281;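 active = inhibition above the mean inhibition across every tested compound plus 3 SD, cut at about 22% in these data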;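 note: 0% = DMSO only wells and the 100% control is not disclosed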
ABHD5 PLIN5 conf: ABHD5-PLIN5 interaction inhibition, confirmed; shares compounds with ABHD5-PLIN5 inh; biochemical ABHD5-PLIN5 interaction, luminescence; inhibition, % at 4 µM; 2,200 tested, 67% active; AID 651612; in the data active = inhibition above about 23%;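 note: 0% = DMSO vehicle wells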
HNF4 split-luc: HNF4 split-luciferase signal hit, counter-screen; inhibition, % at 4 µM; 2,200 tested, 77% active; shares compounds with ABHD5-PLIN5 inh; AID 651674; HNF4 dimerization, luminescence, biochemical;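 active = mean inhibition across replicate wells exceeding the computed hit threshold, cut at about 13% in these data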;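 note: light from luciferase halves that rejoin when HNF4 fusion proteins dimerize; 0% = DMSO only wells and the 100% control is not given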
Starred values were filed as active, the others as inactive; x = no result given.

SMILES	PRMT1 FP inh	MBD2 inh	RBBP9 inh	UHRF1 binding	LEDGF integ inh	ABHD5-PLIN5 inh	ABHD5 PLIN5 conf	HNF4 split-luc
CN1C(=O)/C(=C\C(=O)c2cccs2)c2ccccc21	15.7	1.5	-4.9	-0.2	-3.2	65.2*	67.0*	86.8*
Cc1ccc(C(=O)C(C(=O)/C=C/c2ccccc2)=C2SCCCS2)cc1	2.3	-3.7	-10.7	0.1	0.8	30.8*	66.3*	50.4*
C#CCOCCOCCOCCNc1nc(N2CCN(C(=O)CCCCCCCCCCNC(=O)Cn3cc(CCCCCN)nn3)CC2)nc(N2CCN(C(=O)CCCCCCCCCCNC(=O)[C@H](CO)n3cc(CCCCCN)nn3)CC2)n1	x	x	x	x	x	37.4*	10.3	-0.1
CSc1sc(-c2ccnc(SCC(=O)C(C)(C)C)n2)c2c1C(=O)CC(C)(C)C2	1.4	-0.7	6.4	1.9	3.9	23.3*	-5.2	-4.8
C=C1C(=O)O[C@@H]2[C@H]1[C@@H](OC(=O)/C(C)=C/C)C/C(C)=C\C(=O)/C=C(\C)[C@@H]2O	7.6	-2.0	x	0.6	6.1	42.1*	61.9*	72.1*
C=C(CCC(=O)c1ccccc1)C(=O)c1ccccc1	5.8	3.3	-5.4	4.2	3.8	31.8*	68.5*	67.0*
CC(=O)C(=Cc1ccc(-c2ccccc2)cc1)C(=O)c1ccccc1	-0.8	-4.7	x	-0.5	-2.5	95.5*	98.2*	95.9*
Cc1scc(C(=O)NCc2ccco2)c1-c1ccccc1	5.0	7.0	-2.3	0.8	-0.8	27.6*	22.8*	22.2*
NC(=O)C1CCN(c2nc(-c3ccc(OCc4ccccc4)cc3)cs2)CC1	4.7	2.7	x	5.8	-2.2	x	x	x
NS(=O)(=O)c1ccc(NNC(=O)c2ccccc2)cc1	-0.2	-0.1	-4.4	-0.5	1.2	-3.7	x	x
CCOc1cc(/C=C2\COc3ccccc3C2=O)ccc1OCC(=O)N(C)C	2.7	1.1	x	-1.9	-3.0	60.7*	77.1*	69.3*
C[N+](C)(C)CCC(=O)N1C/C(=C/c2ccccc2)C(=O)/C(=C\c2ccccc2)C1	1.9	5.1	x	-2.2	-1.1	92.2*	100.5*	100.5*
CCOC(=O)[C@@]12CCCC=C1N(CCc1ccc(Cl)cc1)C(=O)[C@H]2CC(=O)N1CCOCC1	-0.5	0.0	x	-1.1	-1.6	x	x	x
O=C(COC(=O)c1ccc(Br)o1)Nc1nc2ccccc2s1	-0.3	-0.5	-7.2	-3.1	-0.8	3.3	x	x
CC(C)(C)c1ccc(/C=C(\C#N)C(=O)NC2CC2)cc1	4.8	-2.8	x	6.5	-6.5	28.2*	46.8*	34.7*
C=CCN1C(=O)[C@@H](CC(=O)NCc2cccc3ccccc23)[C@]2(C(=O)OCC)CCCCC/C=C/12	-4.2	2.2	x	0.8	8.1	x	x	x
Cc1ccc(C2NC(=O)c3c(sc(C)c3C)N2)c(O)c1 (configuration not stated)	14.9	2.3	7.2	4.8	1.5	-2.8	x	x
Cc1ccccc1Oc1nc2c(C)cccn2c(=O)c1/C=C(\C#N)C(=O)Nc1c(C)n(C)n(-c2ccccc2)c1=O	2.7	-3.4	-4.6	-2.5	-5.2	28.1*	49.0*	35.3*
O=C(CN1CCc2onc(-c3cccc(-n4cc(CO)nn4)c3)c2C1=O)N1CCOCC1	-0.9	5.0	x	0.8	-0.9	x	x	x
C#CCOCCOCCOCCNc1nc(N2CCN(C(=O)CCCCCCCCCCNC(=O)[C@@H]([C@H](C)O)n3cc(C)nn3)CC2)nc(N2CCN(C(=O)CCCCCCCCCCNC(=O)[C@@H]([C@H](C)O)n3cc(C)nn3)CC2)n1	1.9	2.3	x	0.1	1.7	39.9*	8.3	-12.6
C=c1[nH]cc(C(C)c2c(C)n(C)c3ccccc23)/c1=C/C (configuration not stated)	4.4	-6.4	x	-1.5	2.9	x	x	x
COc1ccc(-n2nnnc2S(=O)(=O)Cc2ccc(C(=O)O)cc2)cc1	1.6	-0.6	2.4	-2.6	1.5	54.3*	78.8*	81.3*
c1ccc(-c2nnc(-c3ccccn3)c(-c3ccccn3)n2)nc1	-2.2	-3.7	-5.5	8.5	1.4	-2.2	x	x
CN1CCN(C(=S)NC(=O)c2ccc(C(C)(C)C)cc2)CC1	-1.4	3.1	0.8	-3.0	0.8	-3.0	x	x
